Measured values published in ChEMBL document CHEMBL4038268, “Methylpyrrole inhibitors of BET bromodomains” (Bioorg Med Chem Lett, 2017).

Legend:
[1] = target: Bromodomain adjacent to zinc finger domain protein 2A (Homo sapiens, UniProt Q9UIF9); experiment: Inhibition of human BAZ2A (M1792 to L1905 residues) expressed in bacterial expression system by BROMOscan assay
[2] = Permeability of the compound; type: physicochemical; settings: not told; read-out: permeability
Peregrin (Homo sapiens) = target: T1, Peregrin (Homo sapiens) (UniProt P55201); experiment: Inhibition of human BRPF1 (E627 to G740 residues) expressed in bacterial expression system at 1 uM by BROMOscan assay
T1 sequence (whole entry): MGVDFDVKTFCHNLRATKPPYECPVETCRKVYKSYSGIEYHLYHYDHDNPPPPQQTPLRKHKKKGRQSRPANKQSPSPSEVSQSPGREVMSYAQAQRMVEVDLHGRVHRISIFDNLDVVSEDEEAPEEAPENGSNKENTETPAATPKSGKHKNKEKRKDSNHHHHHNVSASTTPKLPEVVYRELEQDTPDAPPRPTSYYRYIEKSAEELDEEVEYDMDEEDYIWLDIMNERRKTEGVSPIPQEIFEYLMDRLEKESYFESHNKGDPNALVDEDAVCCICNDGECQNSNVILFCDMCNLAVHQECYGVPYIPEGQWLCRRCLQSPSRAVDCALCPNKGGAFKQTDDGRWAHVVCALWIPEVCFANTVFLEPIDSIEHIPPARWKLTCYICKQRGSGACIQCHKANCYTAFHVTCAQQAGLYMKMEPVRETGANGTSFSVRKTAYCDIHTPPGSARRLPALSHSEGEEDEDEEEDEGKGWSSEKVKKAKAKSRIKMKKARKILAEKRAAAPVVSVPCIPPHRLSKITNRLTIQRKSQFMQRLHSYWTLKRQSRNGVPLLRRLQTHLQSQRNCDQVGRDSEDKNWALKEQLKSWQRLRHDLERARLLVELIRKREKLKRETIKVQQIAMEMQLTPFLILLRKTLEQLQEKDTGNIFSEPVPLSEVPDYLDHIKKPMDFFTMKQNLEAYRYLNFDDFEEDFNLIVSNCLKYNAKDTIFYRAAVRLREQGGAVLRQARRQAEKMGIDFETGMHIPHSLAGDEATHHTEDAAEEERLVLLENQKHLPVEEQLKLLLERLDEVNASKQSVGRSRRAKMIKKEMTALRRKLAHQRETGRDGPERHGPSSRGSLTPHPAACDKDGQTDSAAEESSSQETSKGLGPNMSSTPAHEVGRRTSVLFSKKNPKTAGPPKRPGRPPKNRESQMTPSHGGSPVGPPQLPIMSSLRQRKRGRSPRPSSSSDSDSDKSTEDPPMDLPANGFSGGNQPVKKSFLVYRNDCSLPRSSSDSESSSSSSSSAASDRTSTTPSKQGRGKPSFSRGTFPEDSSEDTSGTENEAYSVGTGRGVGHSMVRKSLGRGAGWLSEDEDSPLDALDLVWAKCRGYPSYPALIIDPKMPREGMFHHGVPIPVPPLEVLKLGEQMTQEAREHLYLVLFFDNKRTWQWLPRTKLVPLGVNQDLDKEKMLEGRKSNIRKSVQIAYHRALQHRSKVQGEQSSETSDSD

Mus musculus = experiment: Unbound AUC in mouse at 10 mg/kg, po; type: ADME, organism-based; settings: in vivo
[3] = target: T2, E3 ubiquitin-protein ligase TRIM33 (Homo sapiens, UniProt Q9UPN9); experiment: Inhibition of human TRIM33-phd-bromo (D882 to A1087 residues) expressed in bacterial expression system by BROMOscan assay
T2 sequence (Q9UPN9 whole entry): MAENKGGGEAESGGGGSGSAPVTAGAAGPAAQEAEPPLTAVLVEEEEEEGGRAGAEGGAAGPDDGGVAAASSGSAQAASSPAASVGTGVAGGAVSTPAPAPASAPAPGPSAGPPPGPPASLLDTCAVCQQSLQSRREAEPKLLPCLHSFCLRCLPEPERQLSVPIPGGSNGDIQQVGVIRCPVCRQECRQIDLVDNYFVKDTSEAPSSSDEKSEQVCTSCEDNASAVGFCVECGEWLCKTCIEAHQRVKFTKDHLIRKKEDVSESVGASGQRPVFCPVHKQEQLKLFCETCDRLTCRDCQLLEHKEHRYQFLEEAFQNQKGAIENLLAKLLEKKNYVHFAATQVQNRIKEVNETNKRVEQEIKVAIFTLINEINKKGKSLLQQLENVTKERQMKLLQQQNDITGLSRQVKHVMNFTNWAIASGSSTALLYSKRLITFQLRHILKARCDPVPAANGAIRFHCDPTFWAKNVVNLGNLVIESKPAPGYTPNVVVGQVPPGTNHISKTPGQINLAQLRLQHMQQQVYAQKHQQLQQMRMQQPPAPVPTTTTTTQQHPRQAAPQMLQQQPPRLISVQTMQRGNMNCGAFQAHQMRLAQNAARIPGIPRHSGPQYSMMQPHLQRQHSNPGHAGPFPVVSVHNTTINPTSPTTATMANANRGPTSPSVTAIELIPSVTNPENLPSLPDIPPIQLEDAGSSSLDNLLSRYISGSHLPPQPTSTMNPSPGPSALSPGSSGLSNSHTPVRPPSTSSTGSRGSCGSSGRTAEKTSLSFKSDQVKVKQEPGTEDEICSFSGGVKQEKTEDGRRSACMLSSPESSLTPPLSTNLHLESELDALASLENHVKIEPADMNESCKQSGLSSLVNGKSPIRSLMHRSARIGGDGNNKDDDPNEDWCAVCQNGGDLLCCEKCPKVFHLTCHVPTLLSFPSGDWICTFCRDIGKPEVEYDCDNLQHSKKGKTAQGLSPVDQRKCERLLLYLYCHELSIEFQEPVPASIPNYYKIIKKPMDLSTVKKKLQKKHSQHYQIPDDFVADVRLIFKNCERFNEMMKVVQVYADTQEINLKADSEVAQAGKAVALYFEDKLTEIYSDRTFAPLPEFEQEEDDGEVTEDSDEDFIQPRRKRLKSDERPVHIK

[4] = target: Bromodomain-containing protein 4 (Homo sapiens, UniProt O60885); experiment: Binding affinity to BRD4 BD2 (E352 to M457 residues) (unknown origin) expressed in Escherichia coli BL21 (DE3) after 1 hr by Alexa-647-conjugated probe based TR-FRET assay
MX1 = experiment: Antiproliferative activity against human MX1 cells incubated over 72 hrs by Cell Titre Glo luminescence assay; type: functional, cell-based; settings: MX1, 72 h
Outline: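 Triple-negative breast cancer line MX-1 grown 3 days with compound. Proliferation read with the CellTiter-Glo kit. EC50 is the mean of two measurements.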

Liver = experiment: Unbound intrinsic clearance in mouse liver microsomes; type: ADME, microsome
[5] = target: Bromodomain and WD repeat-containing protein 1 (Homo sapiens, UniProt Q9NSI6); experiment: Inhibition of human WDR9 bromodomain 2 (A1310 to E1430 residues) expressed in bacterial expression system by BROMOscan assay
Bromodomain and WD repeat-containing protein 1, sequence (Q9NSI6 whole entry, the tested form may be a part): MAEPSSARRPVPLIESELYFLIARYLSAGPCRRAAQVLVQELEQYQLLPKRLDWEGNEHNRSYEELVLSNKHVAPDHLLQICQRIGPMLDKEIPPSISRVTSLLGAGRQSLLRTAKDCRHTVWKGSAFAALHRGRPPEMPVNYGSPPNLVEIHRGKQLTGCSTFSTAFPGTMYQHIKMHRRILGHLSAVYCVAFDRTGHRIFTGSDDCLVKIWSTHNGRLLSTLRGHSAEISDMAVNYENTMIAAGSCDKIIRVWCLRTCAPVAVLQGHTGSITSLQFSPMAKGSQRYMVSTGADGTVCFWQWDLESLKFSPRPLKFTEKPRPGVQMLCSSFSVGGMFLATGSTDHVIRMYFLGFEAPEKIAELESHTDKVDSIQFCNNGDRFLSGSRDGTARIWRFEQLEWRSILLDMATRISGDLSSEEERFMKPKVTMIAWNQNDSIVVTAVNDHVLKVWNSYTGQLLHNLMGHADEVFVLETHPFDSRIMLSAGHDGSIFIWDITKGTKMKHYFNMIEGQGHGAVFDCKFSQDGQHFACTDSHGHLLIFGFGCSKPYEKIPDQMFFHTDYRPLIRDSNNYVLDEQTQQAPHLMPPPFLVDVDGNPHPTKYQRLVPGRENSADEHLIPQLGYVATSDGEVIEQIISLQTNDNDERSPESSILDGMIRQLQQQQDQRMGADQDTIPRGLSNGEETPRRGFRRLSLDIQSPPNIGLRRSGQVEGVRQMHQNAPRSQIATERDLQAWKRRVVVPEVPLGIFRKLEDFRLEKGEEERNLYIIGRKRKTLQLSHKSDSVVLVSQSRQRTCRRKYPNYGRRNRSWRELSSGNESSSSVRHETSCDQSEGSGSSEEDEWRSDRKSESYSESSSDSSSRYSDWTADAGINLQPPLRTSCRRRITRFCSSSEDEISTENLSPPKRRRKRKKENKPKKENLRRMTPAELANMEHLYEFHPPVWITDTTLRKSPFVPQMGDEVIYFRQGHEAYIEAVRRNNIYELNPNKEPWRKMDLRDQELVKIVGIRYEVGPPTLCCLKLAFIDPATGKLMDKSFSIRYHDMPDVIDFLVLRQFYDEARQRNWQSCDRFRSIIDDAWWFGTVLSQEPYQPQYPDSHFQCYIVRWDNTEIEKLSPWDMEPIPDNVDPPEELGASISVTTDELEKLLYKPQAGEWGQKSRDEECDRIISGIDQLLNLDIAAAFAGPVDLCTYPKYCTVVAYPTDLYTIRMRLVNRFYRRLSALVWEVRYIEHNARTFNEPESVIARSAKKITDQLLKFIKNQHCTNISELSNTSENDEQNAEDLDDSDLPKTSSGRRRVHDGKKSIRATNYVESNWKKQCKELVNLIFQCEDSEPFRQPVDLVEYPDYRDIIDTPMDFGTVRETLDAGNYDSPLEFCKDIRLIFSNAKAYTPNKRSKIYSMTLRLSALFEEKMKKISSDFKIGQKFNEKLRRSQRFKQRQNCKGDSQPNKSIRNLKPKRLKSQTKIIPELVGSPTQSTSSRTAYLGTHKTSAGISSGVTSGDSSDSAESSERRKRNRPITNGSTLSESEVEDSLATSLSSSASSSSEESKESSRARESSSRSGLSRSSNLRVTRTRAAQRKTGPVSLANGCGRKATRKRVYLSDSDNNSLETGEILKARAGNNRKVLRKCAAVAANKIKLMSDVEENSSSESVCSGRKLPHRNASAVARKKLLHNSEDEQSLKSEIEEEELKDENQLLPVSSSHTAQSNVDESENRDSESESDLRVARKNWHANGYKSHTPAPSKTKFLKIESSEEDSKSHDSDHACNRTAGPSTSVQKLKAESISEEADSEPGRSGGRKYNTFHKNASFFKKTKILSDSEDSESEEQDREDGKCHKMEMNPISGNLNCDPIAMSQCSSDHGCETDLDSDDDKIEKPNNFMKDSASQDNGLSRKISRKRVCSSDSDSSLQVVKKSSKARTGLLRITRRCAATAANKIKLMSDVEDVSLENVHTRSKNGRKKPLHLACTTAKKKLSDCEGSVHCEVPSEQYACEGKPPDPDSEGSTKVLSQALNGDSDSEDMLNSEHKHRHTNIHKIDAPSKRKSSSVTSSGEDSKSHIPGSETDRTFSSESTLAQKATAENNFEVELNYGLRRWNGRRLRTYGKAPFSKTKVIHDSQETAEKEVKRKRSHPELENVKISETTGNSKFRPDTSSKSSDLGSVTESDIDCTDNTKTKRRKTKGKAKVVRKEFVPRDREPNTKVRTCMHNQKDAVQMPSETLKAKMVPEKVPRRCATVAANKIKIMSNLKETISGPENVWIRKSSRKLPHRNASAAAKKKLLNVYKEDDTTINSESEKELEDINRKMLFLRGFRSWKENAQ

[6] = target: Bromodomain-containing protein 3 (Homo sapiens, UniProt Q15059); experiment: Binding affinity to BRD3 BD1-BD2 (P24 to P416 residues) (unknown origin) after 1 hr by Alexa-647-conjugated probe based TR-FRET assay
Bromodomain-containing protein 3, sequence (Q15059 whole entry, the tested form may be a part): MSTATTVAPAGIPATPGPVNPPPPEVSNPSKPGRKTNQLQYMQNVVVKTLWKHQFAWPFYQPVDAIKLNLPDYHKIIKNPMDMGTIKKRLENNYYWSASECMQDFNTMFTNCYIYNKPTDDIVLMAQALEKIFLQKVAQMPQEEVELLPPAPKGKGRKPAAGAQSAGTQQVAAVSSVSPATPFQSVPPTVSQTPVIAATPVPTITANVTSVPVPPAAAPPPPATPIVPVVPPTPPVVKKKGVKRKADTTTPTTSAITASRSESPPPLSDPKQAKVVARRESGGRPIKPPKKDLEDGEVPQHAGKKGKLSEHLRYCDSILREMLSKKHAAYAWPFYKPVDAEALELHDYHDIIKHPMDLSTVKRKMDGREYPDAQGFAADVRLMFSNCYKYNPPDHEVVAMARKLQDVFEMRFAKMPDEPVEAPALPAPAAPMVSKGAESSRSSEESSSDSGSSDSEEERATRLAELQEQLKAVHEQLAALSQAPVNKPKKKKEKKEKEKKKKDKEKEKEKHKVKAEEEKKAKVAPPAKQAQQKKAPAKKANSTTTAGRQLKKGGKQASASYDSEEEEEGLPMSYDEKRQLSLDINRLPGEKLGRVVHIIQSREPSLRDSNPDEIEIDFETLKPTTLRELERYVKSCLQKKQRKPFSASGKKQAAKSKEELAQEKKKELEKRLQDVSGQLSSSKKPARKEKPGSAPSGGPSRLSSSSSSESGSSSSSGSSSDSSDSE

[7] = Oral bioavailability in mouse at 10 mg/kg; type: ADME, organism-based; settings: in vivo

Bromodomain adjacent to zinc finger domain protein 2A, sequence (Q9UIF9 whole entry, the tested form may be a part): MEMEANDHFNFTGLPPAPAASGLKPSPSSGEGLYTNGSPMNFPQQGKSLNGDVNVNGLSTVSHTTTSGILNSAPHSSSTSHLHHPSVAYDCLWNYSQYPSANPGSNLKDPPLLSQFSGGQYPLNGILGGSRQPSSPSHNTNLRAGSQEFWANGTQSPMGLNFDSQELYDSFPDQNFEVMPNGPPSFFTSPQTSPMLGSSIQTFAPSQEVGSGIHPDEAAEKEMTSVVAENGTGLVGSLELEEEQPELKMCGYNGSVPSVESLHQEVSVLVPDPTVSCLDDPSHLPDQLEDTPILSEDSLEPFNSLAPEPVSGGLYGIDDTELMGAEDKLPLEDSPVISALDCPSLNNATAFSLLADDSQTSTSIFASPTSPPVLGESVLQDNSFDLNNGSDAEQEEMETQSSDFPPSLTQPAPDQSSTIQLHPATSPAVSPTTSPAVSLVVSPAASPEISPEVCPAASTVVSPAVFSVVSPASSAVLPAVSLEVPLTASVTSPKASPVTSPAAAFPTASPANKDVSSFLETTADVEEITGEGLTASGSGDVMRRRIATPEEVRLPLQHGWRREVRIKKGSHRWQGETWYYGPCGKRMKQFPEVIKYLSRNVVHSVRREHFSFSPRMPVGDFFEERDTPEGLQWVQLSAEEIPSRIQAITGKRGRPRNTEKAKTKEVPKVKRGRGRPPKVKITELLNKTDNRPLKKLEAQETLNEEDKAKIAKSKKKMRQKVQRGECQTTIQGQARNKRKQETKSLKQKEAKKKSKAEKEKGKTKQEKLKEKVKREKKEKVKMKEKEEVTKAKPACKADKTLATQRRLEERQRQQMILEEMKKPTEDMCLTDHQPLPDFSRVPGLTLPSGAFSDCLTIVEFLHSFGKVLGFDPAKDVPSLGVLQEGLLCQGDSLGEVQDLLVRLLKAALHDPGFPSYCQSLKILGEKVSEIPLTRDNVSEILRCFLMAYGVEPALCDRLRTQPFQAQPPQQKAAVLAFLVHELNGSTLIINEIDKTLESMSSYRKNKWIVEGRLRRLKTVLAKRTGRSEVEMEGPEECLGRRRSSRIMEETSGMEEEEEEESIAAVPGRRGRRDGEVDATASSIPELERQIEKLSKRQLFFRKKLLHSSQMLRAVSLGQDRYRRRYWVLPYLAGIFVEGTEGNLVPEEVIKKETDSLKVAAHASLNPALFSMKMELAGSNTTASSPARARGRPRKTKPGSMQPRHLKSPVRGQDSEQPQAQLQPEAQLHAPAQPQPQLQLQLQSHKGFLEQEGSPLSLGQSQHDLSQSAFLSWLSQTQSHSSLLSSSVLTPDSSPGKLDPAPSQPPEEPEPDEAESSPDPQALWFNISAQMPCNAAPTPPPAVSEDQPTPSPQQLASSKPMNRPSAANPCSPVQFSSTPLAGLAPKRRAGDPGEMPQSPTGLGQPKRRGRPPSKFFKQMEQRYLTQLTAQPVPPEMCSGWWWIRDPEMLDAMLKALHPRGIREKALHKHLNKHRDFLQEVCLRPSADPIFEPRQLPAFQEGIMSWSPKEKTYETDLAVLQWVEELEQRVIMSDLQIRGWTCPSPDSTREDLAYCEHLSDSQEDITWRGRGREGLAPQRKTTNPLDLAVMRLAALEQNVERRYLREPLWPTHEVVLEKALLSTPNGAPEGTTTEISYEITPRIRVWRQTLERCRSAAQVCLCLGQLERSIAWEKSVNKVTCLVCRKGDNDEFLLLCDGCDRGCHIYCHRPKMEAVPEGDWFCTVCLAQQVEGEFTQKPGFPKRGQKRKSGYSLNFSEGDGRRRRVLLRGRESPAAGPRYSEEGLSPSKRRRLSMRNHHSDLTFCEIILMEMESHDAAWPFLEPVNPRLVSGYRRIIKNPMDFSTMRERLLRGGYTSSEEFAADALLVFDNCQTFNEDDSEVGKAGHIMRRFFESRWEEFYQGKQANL

| IC50 [1] [nM] | Papp [2] [×10⁻⁶ cm/s] | inhibition (Peregrin (Homo sapiens)) [%] | fAUC (Mus musculus) [µM·h] | IC50 [3] [nM] | Ki [4] [nM] | CL free (Liver) [mL/min/kg] | IC50 [5] [nM] | Ki [6] [nM] | bioavailability [7] [%] | SMILES | EC50 (MX1) [nM] |
| --- | --- | --- | --- | --- | --- | --- | --- | --- | --- | --- | --- |
| > 10000 | 22 | 98.6 | 0.53 | > 10000 | 38 | < 115 | > 10000 | 110 | 32 | Cc1[nH]c(-c2cc(S(C)(=O)=O)ccc2Oc2ccc(F)cc2F)c2c1C(=O)NCC2 | 900 |
| 10000 | 35 | 83 | 0.86 | > 10000 | 280 | 200 | > 10000 | 290 | 57 | Cn1cc(-c2cc(S(C)(=O)=O)ccc2Oc2ccc(F)cc2F)c2cc[nH]c(=O)c21 | 110 |

| SMILES | IC50 [1] [nM] | Papp [2] [×10⁻⁶ cm/s] | inhibition (Peregrin (Homo sapiens)) [%] | fAUC (Mus musculus) [µM·h] | IC50 [3] [nM] | Ki [4] [nM] | CL free (Liver) [mL/min/kg] | IC50 [5] [nM] | Ki [6] [nM] | bioavailability [7] [%] | EC50 (MX1) [nM] |
| --- | --- | --- | --- | --- | --- | --- | --- | --- | --- | --- | --- |
| Cc1[nH]c(-c2cc(NS(C)(=O)=O)ccc2Oc2ccccc2)c2c1C(=O)CCC2 | 10000 | 27 | 100 | 0.09 | > 10000 | 38 | 917 | 10000 | 35 | 30 | 160 |
